DENV2 CPE rescue – DENV2-induced cell death inhibition; DENV2-infected cells, cytopathic effect rescue, plate reader; CPE inhibition, % at 9.99 µM; 350,000 compounds, 1.7% hits; in the data active = CPE inhibition above about 20%, passing the limit was not always enough; inconclusive = no clear call, values can overlap the other calls; tested in BHK-21 cells;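 note: 0% = median of neutral control wells and 100% = median of positive control wells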
C2C12 statin – suppressors of simvastatin-induced myotoxicity in C2C12 myotubes; rescue of ATP level, % at 7.49 µM; 330,000 compounds, 0.78% hits; ATP luminescence, 48 h; scaled: DMSO 0, geranylgeraniol control 100;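 active = mean ATP rescue above about 67%, or every replicate alone reaching that limit, limit read from the data, passing the limit was not always enough; inconclusive = no clear call, values can overlap the other calls; inactive = mean under the limit and some replicate under it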;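 note: myotubes were challenged with 10 µM simvastatin during compound exposure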
E-selectin induc – induces E-selectin expression in human endothelial cells; HUVEC E-selectin immunofluorescence imaging; normalized: neutral wells 0, TNF-alpha wells 100; activation, % at 7.58 µM; 260,000 compounds, 0.37% hits; AID 686992;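 active = mean E-selectin-positive cell signal at least 10% of the positive control, reached in at least 60% of replicates, without over 20% cell loss; inconclusive = no rule given, readout overlaps actives, possibly toxicity-flagged; inactive = the rest, including those meeting only one limit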
Target sequence (P16581 whole entry, looked up): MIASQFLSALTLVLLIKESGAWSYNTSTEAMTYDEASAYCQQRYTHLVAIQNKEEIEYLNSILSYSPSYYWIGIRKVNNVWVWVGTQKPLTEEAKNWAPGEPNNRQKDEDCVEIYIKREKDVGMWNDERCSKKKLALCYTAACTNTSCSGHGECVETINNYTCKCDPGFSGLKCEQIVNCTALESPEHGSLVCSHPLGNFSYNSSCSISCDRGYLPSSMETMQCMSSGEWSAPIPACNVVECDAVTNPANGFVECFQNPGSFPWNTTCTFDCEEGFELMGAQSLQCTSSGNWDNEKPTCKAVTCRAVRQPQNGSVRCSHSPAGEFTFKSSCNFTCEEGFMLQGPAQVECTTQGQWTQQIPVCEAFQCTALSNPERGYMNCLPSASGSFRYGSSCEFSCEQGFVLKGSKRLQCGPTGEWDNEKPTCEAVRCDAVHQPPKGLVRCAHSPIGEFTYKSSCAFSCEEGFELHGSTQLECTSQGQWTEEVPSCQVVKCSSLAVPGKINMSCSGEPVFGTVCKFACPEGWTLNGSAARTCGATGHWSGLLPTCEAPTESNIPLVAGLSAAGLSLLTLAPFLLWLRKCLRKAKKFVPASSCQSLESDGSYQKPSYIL
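assay system = HUVEC, human umbilical vein endothelial cells | input = 3,000 HUVEC seeded per well | medium = EGM-2 growth medium on 0.1% gelatin-coated wells | dosing = one compound dose added by pin transfer | signal = immunofluorescence imaging | read-out basis = % PE-positive cells | control set = TNF-alpha, DMSO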
* marks the source's active call; other numbers are inactive results; ? = inconclusive; . = no result given. Most compounds without a hit are left out; they make up all but 2.2% or so of the library.

SMILES	DENV2 CPE rescue	C2C12 statin	E-selectin induc
C[C@H](CO)N1C[C@H](C)[C@H](CN(C)CC2CCCCC2)OCCCC[C@H](C)Oc2ccc(NS(=O)(=O)c3ccccc3)cc2C1=O	-9.4	-425.4	-0.1
O=C(C1CC1)N1[C@@H]2CN(S(=O)(=O)c3ccccc3)c3ccccc3[C@@H]2[C@@H]1CO	-13.3	-9.8	0.2
COCC(=O)N(C)C[C@H]1Oc2cc(-c3ccccc3F)ccc2S(=O)(=O)N([C@@H](C)CO)C[C@@H]1C	-3.1	12.6	0.2
Cc1ccc(NC(=O)CN2c3cccc4cccc(c34)S2(=O)=O)cc1	4.0	-3.9	.
C[C@@H]1CN([C@H](C)CO)C(=O)c2cccc(NC(=O)c3ccncc3)c2O[C@H]1CN(C)C(=O)Nc1ccc(F)cc1	-0.8	30.5	0.0
CCOc1ncccc1C(=O)OCC(=O)NCc1ccc(C(=O)OC)cc1	67.3*	4.2	-0.3
Cn1cnc(S(=O)(=O)N[C@@H]2CC[C@@H](CC(=O)Nc3ccccc3)O[C@@H]2CO)c1	-1.1	-0.9	0.4
C[C@H](CO)N1C[C@H](C)[C@@H](CN(C)C(=O)Cc2ccccc2)OCCCC[C@H](C)Oc2ccc(NS(=O)(=O)c3ccc(F)cc3)cc2C1=O	126.1*	.	0.5
CC(C)NC(=O)Nc1ccc2c(c1)C(=O)N(C)[C@@H]1CC[C@@H](CC(=O)NCC3CCCCC3)O[C@@H]1CO2	?	-16.7	0.0
Cc1nc2c(C(=O)NCc3ccco3)cnn2c(C)c1Cc1ccc(F)cc1Cl	.	42.4	.
COCCn1nnnc1C(c1cc2cc(C)ccc2[nH]c1=O)N1CCN(C2CCCCC2)CC1 (centres undefined)	29.7*	-1.4	.
COc1ccc(NC(=O)Nc2ccc3c(c2)C(=O)N([C@@H](C)CO)C[C@H](C)[C@@H](CN(C)C)O3)cc1	0.8	2.4	41.0*
COc1ccc(Cn2nnnc2C(c2cc3cc(C)ccc3[nH]c2=O)N2CCOCC2)cc1 (centres undefined)	.	-13.0	.
COc1ccc(O)c(/C=N/NC(=O)CCC(=O)Nc2ccc(C)cc2)c1	1.5	-7.0	0.1
O=S(=O)(c1cccc(F)c1)N1CC[C@@H]2[C@H]1c1cc(-c3cccc(F)c3)ccc1N[C@@H]2CO	51.6*	3.6	-0.9
Cc1ccc(S(=O)(=O)N(C)C[C@@H]2OCCCC[C@@H](C)Oc3ccc(NS(=O)(=O)c4ccc(F)cc4)cc3C(=O)N([C@@H](C)CO)C[C@H]2C)cc1	9.3	17.0	-0.1
COc1ccc(NC(=O)N(C)C[C@H]2Oc3ccc(NS(=O)(=O)c4c(C)noc4C)cc3C(=O)N([C@H](C)CO)C[C@@H]2C)cc1	22.0*	123.6*	0.1
CS(=O)(=O)N1CC2(C1)[C@H](c1ccccc1)[C@@H](CO)N2CCC(F)(F)F	-3.1	.	-0.1
CO[C@H]1CN(C)C(=O)c2cc(NC(=O)c3cnccn3)ccc2OC[C@@H](C)NC[C@@H]1C	5.6	7.0	0.1
COc1ccccc1NC(=O)N[C@H]1C=C[C@H](CC(=O)N[C@H](C)c2ccccc2)O[C@@H]1CO	-0.1	5.7	0.1
Cc1cc(C(=O)Nc2cccc3c2O[C@@H](CN(C)C(=O)Nc2c(C)noc2C)[C@@H](C)CN([C@@H](C)CO)C3=O)n(C)n1	-7.4	-33.6	-0.1
C/C=C/c1cnc2c(c1)C(=O)N([C@@H](C)CO)C[C@@H](C)[C@H](CN(C)S(=O)(=O)c1ccc(F)cc1)O2	?	12.0	0.3
CCN1C(=O)/C(=C2/C=Cc3ccccc3N2C)OC1=S	.	117.9*	.
O=C(NC[C@H]1CC[C@H]2[C@H](CN2Cc2cccc(Cl)c2)O1)C1CCOCC1	58.2*	.	.
O=C(C[C@@H]1C=C[C@H](NS(=O)(=O)c2ccc(F)cc2)[C@H](CO)O1)NC1CCC1	-10.7	-3.2	0.0
SMILES	DENV2 CPE rescue	C2C12 statin	E-selectin induc
C[C@H](CO)N1C[C@H](C)[C@@H](CN(C)Cc2ccc(-c3ccccc3)cc2)Oc2ccc(NS(C)(=O)=O)cc2CC1=O	19.8	28.8	1.5
CN1c2ccc(Br)cc2[C@H]2[C@H](CCN2C(=O)C2CC2)[C@@H]1CO	12.2	7.5	0.0
CNC[C@@H]1Oc2cc(-c3cncnc3)ccc2S(=O)(=O)N([C@@H](C)CO)C[C@H]1C	-3.4	-7.7	0.2
CC(=O)N(C)C[C@H]1Oc2ncc(-c3cncnc3)cc2C(=O)N([C@H](C)CO)C[C@@H]1C	-9.4	6.7	-0.3
C[C@@H](O)C#Cc1ccc([C@@H]2[C@H]3CN(C(=O)Nc4ccccc4)CCCCN3[C@H]2CO)cc1	?	-6.0	0.0
O=C(CCNC(=O)c1ccc(Cl)cc1)NCC(c1ccco1)N1CCCCC1 (centres undefined)	-6.8	-3.7	-0.2
O=C(N[C@H]1CC[C@@H](CCNC(=O)C2CCCC2)O[C@H]1CO)c1ccccn1	43.6*	0.7	0.0
CN(C)c1ccc(/C=C/C=C2/SC(=S)N(c3ccccc3)C2=O)cc1	.	69.8*	.
CC(C)NC(=O)N[C@H]1CC[C@@H](CC(=O)NCCCN(C)C)O[C@@H]1CO	?	5.2	-0.2
COc1ccc2c3c([nH]c2c1)[C@H](CO)N(C(=O)c1cnccn1)CC31CN(C(=O)c2cnccn2)C1	5.8	.	-0.1
